An excerpt weighted towards active compounds, which were near 1.9% of everything screened.
HIF activator – HIF pathway transcriptional activation; activation, % at 7.5 µM (by protocol); AID 1910; U2OS HRE-luciferase reporter, luminescence; normalized: DMSO 0%, desferrioxamine 100%; hit rate 0.32% among 300,000;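 active = mean activation of at least 10% of the iron chelator positive control signal, with at least half of replicates also reaching 10%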
Rad51 HR inh – blocks human Rad51 in homologous recombination; Q06609; hRad51 DNA strand exchange, fluorescence dequenching; inhibition, % at 10 µM; hit rate 0.085% among 200,000; AID 1385;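 active = inhibition above 40% at the single screening dose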
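System: hRad51 filaments on single-stranded DNA; reagent: Fluorescein- and BHQ1-tagged 47-mer duplex; compound dosing: one concentration, 10 µM final; timing: filaments 15 min 37 °C, then compound 30 min; measured by: fluorescein emission 520 nm, excitation 485 nm; benchmarks: per-plate controls and blanks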
TAG inh – inhibitors of triacylglycerol accumulation; H9c2 cells, Nile Red lipid (TAG) fluorescence; cells loaded with 200 µM oleic acid; inhibition, % at 12.5 µM; hit rate 0.66% among 230,000;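 active = pattern-corrected inhibition of lipid staining of at least 50% with the nuclear-stain viability signal not falling by more than 50%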
ABHD5 PLIN5 PPI – ABHD5-PLIN5 protein interaction inhibition | Q00G26+Q8WTS1 | Split G. princeps luciferase complementation, luminescence, 4 h | inhibition, % at 4 µM | hit rate 0.78% among 360,000;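 active = inhibition above the mean inhibition across every tested compound plus 3 SD, cut at about 22% in these data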
Target sequence (Q00G26 whole entry, looked up): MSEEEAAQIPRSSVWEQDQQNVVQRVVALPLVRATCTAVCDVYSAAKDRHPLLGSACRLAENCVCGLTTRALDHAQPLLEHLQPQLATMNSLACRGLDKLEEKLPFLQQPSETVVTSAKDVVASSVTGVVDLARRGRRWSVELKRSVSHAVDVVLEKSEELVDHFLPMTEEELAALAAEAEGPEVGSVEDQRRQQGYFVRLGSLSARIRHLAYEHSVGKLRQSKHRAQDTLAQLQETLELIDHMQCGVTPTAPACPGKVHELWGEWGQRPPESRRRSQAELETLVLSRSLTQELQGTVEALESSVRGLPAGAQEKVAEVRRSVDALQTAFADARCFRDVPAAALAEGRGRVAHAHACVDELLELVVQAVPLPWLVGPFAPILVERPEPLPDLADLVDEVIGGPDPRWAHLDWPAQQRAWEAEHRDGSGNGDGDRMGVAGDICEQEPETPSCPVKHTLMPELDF
Target sequence (Q8WTS1 whole entry, looked up): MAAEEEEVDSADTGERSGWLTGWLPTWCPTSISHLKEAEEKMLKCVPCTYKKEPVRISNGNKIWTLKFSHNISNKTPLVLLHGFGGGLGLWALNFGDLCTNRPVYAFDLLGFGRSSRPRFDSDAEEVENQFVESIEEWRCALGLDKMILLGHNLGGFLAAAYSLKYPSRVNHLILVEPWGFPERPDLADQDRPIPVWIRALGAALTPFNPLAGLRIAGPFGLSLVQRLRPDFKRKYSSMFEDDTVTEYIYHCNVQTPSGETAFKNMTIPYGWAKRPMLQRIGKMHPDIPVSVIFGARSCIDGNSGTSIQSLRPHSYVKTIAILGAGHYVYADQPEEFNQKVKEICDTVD
Hsp70 act – transcriptional activators of Hsp70. HeLa Hsp70 promoter luciferase reporter, luminescence; scaled: vehicle 0, proteasome-inhibitor control 100%. activation, % at 10 µM. hit rate 0.04% among 200,000;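 active = activation above the mean across all tested compounds plus 3 SD, cutoff set per campaign, cut at about 5.5% in these data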
GAA850 FXN act – frataxin GAA850 promoter activation. HEK293 lucGAA850 FXN promoter luciferase reporter, 24 h; percent of 10 µM SAHA response. activation, % at 6 µM. hit rate 0.56% among 360,000. AID 540364;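 active = activation above the average of all compounds screened plus 3 SD, cutoff fixed separately per campaign, cut at about 7.5% in these data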
ABHD5-PLIN5 conf – confirmation of human ABHD5-PLIN5 interaction inhibitors. AID 651612. inhibition, % at 4 µM. hit rate 67% among 2,200. biochemical ABHD5-PLIN5 interaction, luminescence. shares compounds with ABHD5 PLIN5 PPI; in the data active = inhibition above about 23%
HNF4 counter – counter-screen for ABHD5-PLIN5 inhibitors: HNF4 split-luciferase | shares compounds with ABHD5 PLIN5 PPI | HNF4 dimerization, luminescence, biochemical | inhibition, % at 4 µM | hit rate 77% among 2,200 | AID 651674;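 active = mean inhibition across replicate wells exceeding the computed hit threshold, cut at about 13% in these data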;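 note: light from luciferase halves that rejoin when HNF4 fusion proteins dimerize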
Hits are given with their value; 0 = inactive; - = no result given; ! = not active in a repeat.

SMILES	HIF activator	Rad51 HR inh	TAG inh	ABHD5 PLIN5 PPI	Hsp70 act	GAA850 FXN act	ABHD5-PLIN5 conf	HNF4 counter
CCOC(=O)c1c(NC(=O)/C=C/C(=O)O)sc(C)c1-c1ccc(C(C)(C)C)cc1	0	0	0	34.7	0	0	71.3	27.2
COc1ccc(NC(=O)n2ncc3c(C)cccc32)cc1	0	-	-	0	-	0	-	-
N#C/C(=C/c1ccc(N2CCOCC2)o1)C(=O)NC1CCCCC1	0	0	0	27.4	0	0	0	33.7
CCCCCCCCN1[C@@H](CC(=O)O)c2cc(C(F)(F)F)ccc2S1(=O)=O	0	0	0	30	-	0	33	16
CC(=O)OCC1=C(C(=O)O)N2C(=O)C(NC(=O)c3ccc(F)cc3)C2SC1 (stereo unspecified)	0	0	0	30	0	0	0	28
COc1ccc(Cl)cc1N/C(N)=N/c1nc(CSc2ccc(C)cc2)cc(=O)[nH]1	0	0	-	103.7	0	0	0	0
CC(=O)N1CCOc2ccc(S(=O)(=O)Nc3ccc(C)cn3)cc21	0	-	-	0	-	0	-	-
CCn1cc(CN2CCC(C(=O)Nc3cccc(-c4cscn4)c3)CC2)cn1	0	-	0	0	-	0	-	-
COc1ccc(OCCNc2cc(N3CCOCC3)ccc2[N+](=O)[O-])cc1	0	-	0	0	0	0	-	-
COc1ccc([N+](=O)[O-])c(C=CC(=O)c2ccccn2)c1	-	-	0	53	-	0	98	101
O=S(=O)(c1ccc2nc(-c3ccco3)c(-c3ccco3)nc2c1)N1CCOCC1	0	0	0	26	0	0	78	62
CCc1ccc(NC(=O)CSCc2nc(N)nc(Nc3ccccc3CC)n2)cc1	0	0	-	0	0	0	-	-
Cc1ccc(Cc2c(C(C)(C)C)nc3ccc(Br)cn23)cc1	-	-	-	0	-	-	-	-
Cc1cc(NC(=O)Nc2ccc(F)cc2F)n(C)n1	0	0	0	44	0	0	0	0
O=C(O)c1ccc2nc(-c3ccco3)c(-c3ccco3)nc2c1	0	0	0	27	0	0	82	94
O=C(/C=C/c1c(F)cccc1Cl)c1ccc(F)cc1	0	0	-	31	0	0	95	91
Cc1cc(C)c2oc(=O)cc(CN3CCC(C)CC3)c2c1	0	-	-	0	-	0	-	-
O=C(Nc1ccc2c(c1)OCCO2)C(c1ccnc2ccccc12)n1c(=O)c(-c2ccco2)nc2ccccc21 (stereo unspecified)	-	-	-	50	-	-	26	0
COc1ccc(C(=O)/C=C/c2ccc3c(c2)OCCO3)cc1	0	0	0	0	-	0	-	-
Cc1cc(SCc2ccc(Cl)c(Cl)c2)nc(=O)[nH]1	0	-	-	0	-	0	-	-
O=C(/C=C/c1cccnc1)c1ccc(F)c(F)c1	0	-	-	71	-	0	97	95
O=C(NCCCN1CCOCC1)c1ccc(CSc2ccc(Cl)cc2)cc1	0	0	0	27	0	0	0	0
Cc1ccc2nc(Cl)c(/C=C/C(=O)c3ccco3)cc2c1	0	0	0	24	-	0	92	86
C[C@H]1CN=C(Nc2ccccc2)N1CCC1CCCC1	0	-	0	0	-	0	-	-
CSCCC(NC(=O)c1ccco1)C(=O)NNC(=O)c1n[nH]c(=O)c2ccccc12 (stereo unspecified)	-	-	0	66	-	0	0	0
SMILES	HIF activator	Rad51 HR inh	TAG inh	ABHD5 PLIN5 PPI	Hsp70 act	GAA850 FXN act	ABHD5-PLIN5 conf	HNF4 counter
Cc1ccc(NC(=O)C(NC2CCCc3ccccc32)c2ccccc2)cc1Cl (stereo unspecified)	0	0	-	0	0	0	-	-
COc1ccc(C)c2sc(N(CCCN(C)C)C(=O)c3ccc4c(c3)OCCO4)nc12	0	-	0	23	-	0	0	0
COc1ccc(/C=C/C(=O)c2ccc(Cl)s2)cc1O	0	0	-	42.0	0	0	54.5	42.7
CC(C)(C)C(=O)Nc1ccc(S(=O)(=O)N2CCC(c3nc4ccccc4[nH]3)CC2)cc1	0	-	0	0	-	0	-	-
O=C(N/N=C/c1ccc([N+](=O)[O-])o1)c1cc2ccccc2o1	0	0	0	0	-	0	-	-
CC(C)[C@H](NS(=O)(=O)c1ccccc1)C(=O)OCC(=O)Nc1cccc(S(N)(=O)=O)c1	-	-	0	0	-	0	-	-
CC(=O)c1ccc(N2CCN(S(=O)(=O)c3ccc4c(c3)C(Cl)(Cl)C(=O)N4)CC2)cc1	-	-	0	30.7	-	0	55.5	50.5
O=C(/C=C/c1ccccc1O)c1ccc(Cl)cc1	0	0	0	58	0	0	94	75
Cc1ccc2cc(/C=C/C(=O)c3ccco3)c(Cl)nc2c1	0	0	0	45	-	0	96	99
CCCn1nc2cc(C(=O)N(CC)c3ccc(OC)cc3)ccc2c1OCC	0	0	0	71	0	0	0	0
Cc1ccc(N(C(=O)c2csnn2)C(C(=O)NCc2ccccc2)c2cccnc2)cc1 (stereo unspecified)	0	-	-	0	-	0	-	-
Nc1ncnc2c1ncn2C1OC(CO)C2OC21 (stereo unspecified)	-	-	-	0	-	-	-	-
COc1ccc2c(c1)C(=O)Cc1ccccc1O2	0	-	0	0	-	0	-	-
COc1ccc(Cl)cc1N/C(N)=N/c1nc(C)cc(=O)[nH]1	0	-	0	0	0	0	-	-
Cc1ccc2c(c1)C(=O)C(=O)N2Cc1ccc(C(F)(F)F)cc1	-	-	0	41.6	-	0	35.6	39.7
Cc1ccc(NC(=O)CCNS(=O)(=O)c2ccc3[nH]c(=O)oc3c2)cc1F	0	-	-	0	-	0	-	-
CC(NC(=O)COc1ccc(S(=O)(=O)N2CCCC2)cc1)c1ccccc1 (stereo unspecified)	0	-	-	0	-	0	-	-
CCN(CC(=O)NCc1cccs1)C(=O)c1ccc(-c2cccc(C(F)(F)F)c2)o1	0	-	0	0	-	0	-	-
COc1cc(N=c2ssnc2Cl)c(OC)cc1Cl	0	0	0	41.2!	0	0	74.4	105.7
CC(C)(C)Nc1nc(Cl)nc(N(C#N)CN2C(=O)c3ccccc3S2(=O)=O)n1	0	-	0	32.9	0	0	29.6	23.9
COc1ccc(-c2cc(N)n(S(=O)(=O)c3c(F)c(F)c(F)c(F)c3F)n2)cc1OC	0	0	-	30	20	0	50	0
CN(C)CCCN(C(=O)c1sc2ccccc2c1Cl)c1nc2ccc(F)cc2s1	0	0	-	25	0	0	0	0
CCC1(C)NC(=O)N(CC(=O)c2cc(C)n(C3CC3)c2C)C1=O (stereo unspecified)	-	-	0	0	-	0	-	-

Screens (PubChem BioAssay)
